Screens from PubChem BioAssay.
This is a sample that favours compounds with a hit; in the whole collection about 3.5% have one here.
MrgX1 antag: antagonists of human MrgX1 receptor. B-score at 10 µM. MRGX1-HEK293 calcium flux, Fluo-4, BAM8-22 antagonism; stronger effect = lower value. Q96LB2. AID 588676. hit rate 1.3% among 310,000;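 active means calcium-response B-score plate-corrected more than 3 library SD below zero, starting fluorescence within 5 deviations, no agonist response on first addition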;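 further: peak minus trough fluorescence over baseline after final BAM8-22 challenge near maximal dose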
Target sequence (Q96LB2 whole entry, looked up): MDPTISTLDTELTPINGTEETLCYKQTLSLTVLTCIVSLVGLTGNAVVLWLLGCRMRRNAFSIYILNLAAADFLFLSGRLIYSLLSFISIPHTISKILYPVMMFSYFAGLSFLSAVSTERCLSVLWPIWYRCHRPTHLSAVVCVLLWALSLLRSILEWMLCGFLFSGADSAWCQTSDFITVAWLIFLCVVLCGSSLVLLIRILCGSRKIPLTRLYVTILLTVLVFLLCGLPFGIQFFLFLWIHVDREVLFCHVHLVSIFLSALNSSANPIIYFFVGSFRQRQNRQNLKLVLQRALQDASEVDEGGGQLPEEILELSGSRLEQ
RGS4 inh: human RGS4 inhibition; hit rate 0.45% among 310,000; HEK293 M3R/RGS4 inducible, Fluo-4 calcium flux; stronger effect = higher value; triggered by carbachol at its EC20; AID 463165; B-score at 10 µM;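 active means B-score, a plate-corrected calcium signal, over three deviations above library mean, with baseline fluorescence within five deviations of library mean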;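 further: RGS4 expression induced by doxycycline in cells with stable M3 receptor; B-score is computed from the integrated fluorescence ratio over baseline after carbachol; higher B-score means a larger calcium signal and so more RGS4 inhibition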
Target sequence (P49798 whole entry, looked up): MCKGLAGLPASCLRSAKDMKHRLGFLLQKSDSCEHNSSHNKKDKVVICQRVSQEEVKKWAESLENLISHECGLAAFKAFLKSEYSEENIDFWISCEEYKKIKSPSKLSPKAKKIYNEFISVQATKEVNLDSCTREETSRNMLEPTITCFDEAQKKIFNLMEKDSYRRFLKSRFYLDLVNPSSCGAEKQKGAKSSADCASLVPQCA
RGS4 pot: potentiators or activators of RGS4 | HEK293 M3R/inducible RGS4, carbachol calcium flux Fluo4; stronger effect = lower value | B-score at 10 µM | hit rate 0.92% among 310,000;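 active means B-score of the integrated calcium signal more than 4 SD below the library mean, with starting fluorescence not abnormally high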;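 further: negative B-score means reduced calcium response which marks RGS4 activation or potentiation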
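System – HEK293 FlpIn-TREx cells, stable M3R, doxycycline-inducible RGS4 · Reagent – ECmax carbachol challenge · Times – compound preincubation 20 min at room temperature before agonist · Technique – Fluo4 fluorescence kinetic imaging of calcium · Measure – B score of integrated Fluo4 ratio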
MrgX1 allo act: human MrgX1 positive allosteric modulation, primary screen; Q96LB2; MrgX1-HEK293, Fluo-4 calcium flux, FDSS; stronger effect = higher value; B-score at 10 µM; hit rate 0.63% among 310,000;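 active means plate-corrected calcium response at least 3 library SD above typical, normal starting fluorescence, not activating the receptor alone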;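 further: compound read alongside a low EC10 to EC30 dose of BAM8-22 agonist; peak minus trough fluorescence over baseline measured at the second addition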
MrgX1 agonist: agonists of human MrgX1 receptor; MrgX1-HEK293 cells, Fluo-4 calcium fluorescence, agonist mode; stronger effect = higher value; Q96LB2; B-score at 10 µM; AID 588627; hit rate 0.44% among 310,000;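 active means calcium response B-score plate-corrected fluorescence ratio at least 3 library SD, with starting fluorescence B-score inside 5 SD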
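Test system: HEK293 cells stably expressing human MrgX1 receptor; amount: 15,000 cells per well; doses: compound delivered in addition one of three; times: overnight plating before 1 h dye loading; detection: Fluo-4 NW calcium-flux fluorescence, kinetic read; read-out basis: B-scored fluorescence response ratio; controls: positive and negative controls per plate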
The depositor's hits bear a star; i = inactive; / = no result shown.

SMILES | MrgX1 antag | RGS4 inh | RGS4 pot | MrgX1 allo act | MrgX1 agonist
CC1(C)CC(=O)C(C(c2cc([N+](=O)[O-])ccc2Cl)C2C(=O)CC(C)(C)CC2=O)C(=O)C1 | i | i | i | i | i
COCC(=O)Nc1cc(C(=O)Nc2cccc(C)c2C)ccc1Cl | i | i | i | i | i
C=CCN=c1scc(-c2ccc(F)cc2)n1/N=C/c1ccccn1 | i | i | i | i | i
N#Cc1ccc(N=c2ssnc2Cl)cc1 | i | i | i | i | 31*
COc1ccc(C2NC(=S)NC(O)(C(F)(F)F)C2C(=O)c2cccs2)cc1 (configuration not stated) | i | i | i | i | i
CCCOC(=O)c1c(-c2ccc(OC)cc2)oc2ccc(-c3ccc(OC)nc3)cc12 | -8.3* | i | i | i | i
COc1ccc(N2CC(C(=O)N3CCN(Cc4ccc5c(c4)OCO5)CC3)CC2=O)cc1 (configuration not stated) | i | i | i | i | i
CCOC(=O)Nc1ccc2c(c1)N(C(=O)CCN(C)C)c1ccccc1S2 | i | i | -7* | i | i
CSc1cccc(CN2CCCC(C(=O)Nc3cccc(-n4cccn4)c3)C2)c1 (configuration not stated) | i | i | -7.3* | i | i
CCOC(=O)C1=C(COC(=O)/C=C/c2cccc(OC)c2)NC(=O)NC1C (configuration not stated) | i | i | -7* | i | i
O=C(/C=C/c1ccc(N2CCC(c3ccccc3)=N2)cc1)c1ccccc1 | i | i | -7.9* | i | i
CCN(CC)S(=O)(=O)c1cc(NC(=O)COc2ccc(C#N)cc2OC)ccc1C | -6.8* | i | i | i | i
COc1cc(C2NC(=S)NC(C)=C2C(=O)Nc2cc(C)cc(C)c2)ccc1O (configuration not stated) | i | i | i | i | i
CSc1ccc(CNC(=O)C2CCC(=O)N(Cc3cccc(F)c3)C2)cc1 (configuration not stated) | i | i | i | i | i
O=C(O)CSCC(=O)Nc1ccccc1SCCS(=O)(=O)c1ccc(Cl)cc1 | i | i | i | i | i
CC(=O)Nc1ccc(S(=O)(=O)NCc2nc(-c3ccc(C)cc3)no2)cc1 | i | i | i | i | i
Cc1nc(N/N=C/c2ccc(O)cc2)c2cnn(-c3ccccc3)c2n1 | -7.5* | i | i | i | i
CN(Cc1ccccc1)C(=O)c1ccc(NC(=O)C2=CSCCO2)cc1 | i | i | i | i | i
Cc1nc2nc(NC(=O)c3ccco3)[nH]n2c(=O)c1C | i | i | i | i | i
O=C(NCCCO)C(=O)NCc1ccccn1 | i | i | i | i | i
CCOC1=C/C(=C/c2c(N)n3nc(CC(=O)N4CCCCC4)sc3nc2=O)C=CC1=O | i | i | i | i | i
COc1ccc(CN(C)C(=O)c2ccccc2Sc2ccccc2C#N)c(OC)c1 | i | i | i | i | i
O=c1[nH]c(C2CCN(S(=O)(=O)c3ccccc3)CC2)nc2c1nnn2Cc1c(F)cccc1Cl | i | i | i | i | i
CCC1CCCCN1CCCNC(=O)c1cn(CC)c2ccc(S(=O)(=O)N(C)C3CCCCC3)cc2c1=O (configuration not stated) | i | i | i | i | i
COC(=O)/C=C1/S/C(=N/NC(=O)c2ccccc2C)NC1=O | -8.2* | i | i | i | i
SMILES | MrgX1 antag | RGS4 inh | RGS4 pot | MrgX1 allo act | MrgX1 agonist
COC(=O)C1=C(C)N(C)C(C)=C(C(=O)OC)C1c1ccc(F)c(Br)c1 | i | i | -7.2* | i | i
COc1cc(C(=O)N/N=C/c2ccc(OC(=O)c3ccccc3Cl)c(OC)c2)ccc1O | -4.6* | i | -9.9* | i | i
Cc1ccc(SCc2cc(-c3ccc(Cl)cc3)on2)cc1 | i | i | -7.6* | i | i
CC(C)CCNC(=O)CSc1nnc(-c2ccc(S(=O)(=O)N3CCCC3)cc2)n1C | -5.4* | i | i | i | i
CSCCC(NS(=O)(=O)c1ccc2c(c1)c(=O)n(C)c(=O)n2C)C(=O)NC1CCN(Cc2ccccc2)CC1 (configuration not stated) | i | i | i | i | i
Cc1cc(C)c(S(=O)(=O)ON2C(=O)c3ccccc3C2=O)cc1C | i | i | i | i | i
c1ccc2c(c1)CCN(c1ncnc3c1[nH]c1ccccc13)C2 | -8.2* | i | i | i | i
COc1ccc(/C=C\C(=O)Oc2cccc(/C=N/NC(=O)Cc3ccc(OC)c(OC)c3)c2)cc1 | -5.5* | i | i | i | i
CCC1Oc2ccc(C)cc2N(CC(=O)N2CCCC2)C1=O (configuration not stated) | i | i | i | i | i
COc1cc(/C=N\N=C2/SC(CC(=O)O)C(=O)N2c2ccc(O)cc2)ccc1O (configuration not stated) | -8.2* | i | i | i | i
c1ccc(-c2nc(-n3nc4ccccc4n3)nc3ccccc23)cc1 | i | i | -7.2* | i | i
COC(=O)c1ccccc1NC(=O)CSc1nc2cccnc2n1C | i | i | i | i | i
Cc1ccc(-c2nc3cc(Br)cnc3nc2-c2ccc(C)cc2)cc1 | i | i | i | i | i
COC(=O)c1ccc(NC(=O)CCC(=O)c2ccc(F)cc2)cc1 | i | i | i | i | i
CN(C)CCOc1ccc2ccccc2c1 | i | i | i | i | i
CCN(CC)C(=O)CSC(Nc1ccc(F)cc1)=C(C#N)C#N | i | i | i | i | 44*
O=C1/C(=C/c2ccc(O)cc2)SC(=S)N1Cc1cccnc1 | i | i | i | i | i
Cc1ccc(C(=O)C(c2ccccc2)N2Cc3ccccc3C2=N)cc1 (configuration not stated) | i | i | -8.1* | i | i
CNc1cc(CS(=O)c2ccccc2)nc(-c2ccccc2)n1 (configuration not stated) | i | i | i | i | i
Cc1ccc(S(=O)(=O)CC#CCOC(=O)c2ccc([N+](=O)[O-])cc2)cc1 | i | i | i | i | 43*
Clc1ccc(SCc2cc(-c3ccc(Cl)cc3)on2)cc1 | i | i | -8* | i | i
COc1ccc(OC)c(NC(=O)c2sc3nc(Cc4ccccc4)cc(C(F)(F)F)c3c2N)c1 | i | i | i | i | i
COc1ccc(C2=NO[C@@H]3[C@@H]4C[C@@H]([C@H]5C(=O)N(C)C(=O)[C@@H]45)[C@H]23)c(OC)c1 | i | i | i | i | i
COc1ccc2oc(C(=O)OCC(=O)Nc3ccccc3)c(C)c2c1 | i | i | i | i | i
O=C(Nc1nc(SCc2ccc(F)cc2)ns1)c1ccco1 | i | 8.2* | i | i | i
